Test results published in ChEMBL document CHEMBL1649158, “Emergence of plasmid-mediated quinolone resistance among non-Typhi Salmonella enterica isolates from humans in the United States” (2009).
Converted amounts (≈) assume the structure as drawn.

Assays:
Salmonella typhimurium [1] = experiment: Antimicrobial activity against multidrug-resistant Salmonella enterica serotype Typhimurium isolate AM27125 expressing qnrB5 gene by broth microdilution method
Salmonella typhimurium [2] = experiment: Antimicrobial activity against multidrug-resistant Salmonella enterica serotype Typhimurium var. O:5 isolate AM25008 expressing aac(6')-Ib-cr gene by broth microdilution method
[3] = Antimicrobial activity against trimethoprim-sulfamethoxazole-resistant Salmonella enterica serotype Montevideo isolate AM19383 expressing qnrS1 gene by broth microdilution method
[4] = Antimicrobial activity against Salmonella enterica serotype Corvallis isolate AM25927 expressing qnrS1 gene by broth microdilution method
Salmonella enterica [5] = experiment: Antimicrobial activity against Salmonella enterica serotype Aqua isolate AM26209 expressing qnrB5 gene by broth microdilution method; format: functional
Summary of the method: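 Broth microdilution panel of 14 to 17 antimicrobial agents against human clinical non-Typhi Salmonella isolates, read as MIC. The study enrolled isolates with decreased ciprofloxacin susceptibility (≥0.25 mg/liter). qnr genes were detected by previously described methods. 2006 data are preliminary.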

[6] = Antimicrobial activity against tetracycline- and trimethoprim-sulfamethoxazole-resistant Salmonella enterica serotype Saintpaul isolate AM26790 expressing qnrS1 gene by broth microdilution method
Salmonella enterica [7] = experiment: Antimicrobial activity against Salmonella enterica serotype telelkebir isolate AM21420 expressing qnrB5 gene by broth microdilution method; format: functional
Summary of the method: (§1)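 MICs for 14 to 17 antimicrobial agents were measured by commercial broth microdilution panels. Isolates were screened for aac(6′)-Ib by SYBR green real-time PCR: 0.4 μM each primer, 35 cycles (95°C 20 s, 55°C 30 s, 72°C 30 s), then a 70–90°C melt curve.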

Salmonella typhimurium [8] = experiment: Antimicrobial activity against Salmonella enterica serotype Typhimurium isolate AM29869 expressing qnrS1 gene by broth microdilution method
Salmonella enterica [9] = experiment: Antimicrobial activity against multidrug-resistant Salmonella enterica serotype Cubana isolate AM28764 expressing qnrB2 gene by broth microdilution method; format: functional; summary of the method: as §1
[10] = Antimicrobial activity against tetracycline-resistant Salmonella enterica serotype Saintpaul isolate AM30594 expressing qnrS1 gene by broth microdilution method
[11] = Antimicrobial activity against multidrug-resistant Salmonella enterica serotype Corvallis isolate AM20376 expressing qnrS1 gene by broth microdilution method
Salmonella enteritidis = experiment: Antimicrobial activity against ampicillin- and streptomycin-resistant Salmonella enterica serotype Enteritidis isolate AM25798 expressing qnrS1 gene by broth microdilution method
Salmonella enterica [12] = experiment: Antimicrobial activity against nalidixic acid-resistant Salmonella enterica serotype Kiambu isolate AM27031 expressing qnrB5 gene by broth microdilution method; format: functional; summary of the method: as §1
Salmonella typhimurium [13] = experiment: Antimicrobial activity against multidrug-resistant Salmonella enterica serotype Typhimurium isolate AM27549 expressing qnrS1 gene by broth microdilution method
Salmonella typhimurium [14] = experiment: Antimicrobial activity against Salmonella enterica serotype Typhimurium isolate AM29365 expressing qnrS1 gene by broth microdilution method
Salmonella typhimurium [15] = experiment: Antimicrobial activity against multidrug-resistant Salmonella enterica serotype Typhimurium isolate AM27315 expressing qnrS1 gene by broth microdilution method
[16] = Antimicrobial activity against multidrug-resistant Salmonella enterica serotype Montevideo isolate AM28704 expressing qnrA1 gene by broth microdilution method
[17] = Antimicrobial activity against multidrug-resistant Salmonella enterica serotype Corvallis isolate AM25736 expressing qnrS1 gene by broth microdilution method

In the case of O=C(O)c1cn(C2CC2)c2cc(N3CCNCC3)c(F)cc2c1=O [CIPROFLOXACIN], the MIC (Salmonella typhimurium [1]) is reported as 0.5 µg/mL (≈ 1.51 µM), the MIC (Salmonella typhimurium [2]) is reported as 1 µg/mL (≈ 3.02 µM) and the MIC [3] is reported as 0.5 µg/mL (≈ 1.51 µM). The MIC [4] was 0.25 µg/mL (≈ 0.754 µM), the MIC (Salmonella enterica [5]) was 0.25 µg/mL (≈ 0.754 µM) and the MIC [6] was 0.5 µg/mL (≈ 1.51 µM). It also gave an MIC (Salmonella enterica [7]) of 0.5 µg/mL (≈ 1.51 µM), an MIC (Salmonella typhimurium [8]) of 0.5 µg/mL (≈ 1.51 µM) and an MIC (Salmonella enterica [9]) of 0.5 µg/mL (≈ 1.51 µM). The MIC [10] was 0.5 µg/mL (≈ 1.51 µM), the MIC [11] was 0.5 µg/mL (≈ 1.51 µM) and the MIC (Salmonella enteritidis) was 0.5 µg/mL (≈ 1.51 µM). For the same compound, the MIC (Salmonella enterica [12]) was 0.5 µg/mL (≈ 1.51 µM), the MIC (Salmonella typhimurium [13]) was 0.5 µg/mL (≈ 1.51 µM) and the MIC (Salmonella typhimurium [14]) was 0.5 µg/mL (≈ 1.51 µM). For the same compound, the MIC (Salmonella typhimurium [15]) was 0.5 µg/mL (≈ 1.51 µM), the MIC [16] was 0.25 µg/mL (≈ 0.754 µM) and the MIC [17] was 0.25 µg/mL (≈ 0.754 µM).
